Hits are enriched below; roughly 2.9% of the tested compounds scored in any of these assays.
5HT1a antag: antagonists of human 5-HT1a serotonin receptor. 62,000 tested, 0.68% active. inhibition, % at 10 µM. P08908. AID 612. CHO 5-HT1a Ga15 NFAT-bla reporter, antagonist mode;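 active = inhibition above the mean of all tested compounds plus 3 SD, cut at about 43% in these data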;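 note: receptor stimulated by 5-CT agonist at 100 nM near EC80; beta-lactamase reporter measured by ratiometric fluorescence of a cleavable substrate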
Target sequence (P08908 whole entry, looked up): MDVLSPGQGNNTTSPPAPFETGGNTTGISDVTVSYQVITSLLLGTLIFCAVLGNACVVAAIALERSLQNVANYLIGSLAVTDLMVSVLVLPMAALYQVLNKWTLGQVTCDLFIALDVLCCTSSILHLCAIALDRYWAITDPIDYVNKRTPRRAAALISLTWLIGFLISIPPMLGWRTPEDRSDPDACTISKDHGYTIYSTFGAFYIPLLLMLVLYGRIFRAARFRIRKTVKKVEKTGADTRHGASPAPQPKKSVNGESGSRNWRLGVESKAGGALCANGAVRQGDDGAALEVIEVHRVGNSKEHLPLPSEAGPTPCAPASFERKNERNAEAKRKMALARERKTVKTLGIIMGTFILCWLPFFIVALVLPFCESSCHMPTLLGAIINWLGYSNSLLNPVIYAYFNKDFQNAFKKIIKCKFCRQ
S1P1 ag-PAM: S1P1 (human) agonism or agonism potentiation. P21453. S1P1 CRE-bla cells, forskolin, beta-lactamase FRET, potentiator mode; S1P1 agonist co-added at EC20, 2 nM; 100% = saturating reference agonist, 0% = basal. activation, % at 9.5 µM. 56,000 tested, 0.57% active;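 active = activation above a cutoff set at the mean activation of all tested compounds plus 3 SD, cut at about 54% in these data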;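 note: forskolin at 4 µM as EC80 and the EC20 agonist is SEW2871; 100% = SEW2871 at its EC100 plus forskolin at EC80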
HTR1E agonist: 5-HT1E (human) receptor agonism. P28566. CHO 5-HT1E Ga15 NFAT-bla reporter, FRET; 0% DMSO wells, 100% control agonist wells. activation, % at 6 µM. 65,000 tested, 0.69% active;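 active = activation above a set limit, the screen-wide mean activation plus 3 SD, cut at about 8.5% in these data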;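 note: 100% = positive control agonist at 1 µM giving full maximal response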
S1P3 agonist: S1P3 (human) receptor agonism | S1P3 NFAT-BLA reporter cells, FRET ratio; relative to 1 µM S1P, basal subtracted | Q99500 | AID 373 | 60,000 tested, 0.1% active | activation, % at 4.5 µM;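 active = activation above the screen-wide mean plus 3 SD, cut at about 4.5% in these data, passing the limit was not always enough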
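Assay system: stable CHO line with human S1P3, Gα16, NFAT-BLA reporter; Detection: FRET β-lactamase substrate fluorescence, excitation 405 nm, 460/535 nm emission ratio, background-subtracted; Read-out: percent activation versus median 1 µM S1P response, basal-subtracted, per plate; Incubation: cells plated overnight, compound 4 h 37 °C, substrate 2 h RT.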
5HT1a ag: agonists of human 5-HT1a serotonin receptor | P08908 | CHO 5-HT1a Ga15 NFAT-bla reporter, FRET ratio; 0% basal, 100% maximal reference agonist | activation, % at 10 µM | 65,000 tested, 0.56% active;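 active = activation above the screen-wide mean activation plus 3 SD, cut at about 19% in these data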;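 note: 0% = DMSO wells and 100% = 5-CT at EC100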
5HT1E antag: 5-HT1E (human) receptor antagonism. P28566. CHO 5-HT1E Ga15 NFAT-bla reporter, FRET, antagonist. inhibition, % at 6 µM. 65,000 tested, 0.99% active. AID 571;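 active = inhibition above a set limit, the mean inhibition across every tested compound plus 3 SD, cut at about 29% in these data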;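 note: signal is the 460 over 535 nm emission ratio of beta-lactamase substrate; 0% = agonist plus DMSO wells and 100% = wells without agonist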
Active calls of the source: *; · = no result shown.

SMILES	5HT1a antag	S1P1 ag-PAM	HTR1E agonist	S1P3 agonist	5HT1a ag	5HT1E antag
CCOC(=O)c1oc2ccccc2c1CSc1nnnn1-c1ccc(C)cc1	32	-3	0	3	-5	-1
CC(=O)N1CCc2cc(S(=O)(=O)NCCCN3CCN(Cc4ccccc4)CC3)ccc21	16	·	35*	·	-1	-3
O=C(c1ccco1)N1CCN(S(=O)(=O)c2ccc(F)cc2)CC1	11	·	0	0	-1	-8
O=c1c2ccccc2nc(N2CCN(c3ccccc3)CC2)n1Cc1ccccc1	47*	13	1	-1	0	-12
Cc1ccc(NC(=O)CCNS(=O)(=O)c2ccc3c(c2)oc(=O)n3C)cc1	-11	-4	32*	0	-1	-8
Cc1c(C(=O)NCCc2ccccc2)oc2ccc(S(=O)(=O)N3CCOCC3)cc12	-4	·	0	·	1	0
CCOC(=O)N1CCN(C(=O)CS(=O)(=O)c2cn(Cc3ccc(F)cc3)c3ccccc23)CC1	-7	5	0	-1	2	0
O=C(CN1CCN(c2ccccn2)CC1)Nc1ccc2ccccc2c1	5	6	0	0	0	-6
Cc1ccc(SCc2cn3c(C)csc3n2)cc1	-9	7	0	0	0	-3
COc1ccc(-c2nc(-c3cccc(C(F)(F)F)c3)no2)cc1OC	-2	75*	0	-2	1	11
O=C(Nc1ccccc1)N1CC=C(c2ccccc2)CC1	13	·	0	1	-2	0
CN1CCN(CC(=O)N(C)c2nc(-c3ccccc3)cs2)CC1	6	-5	1	-1	-2	-4
COc1ccc(N2CC(C)Cn3c2nc2c3c(=O)[nH]c(=O)n2C)cc1 (configuration not stated)	-8	-10	0	-1	-3	5
COC(=O)Cc1c[nH]c2ccc(OCC(O)CNC(C)C)cc12 (configuration not stated)	0	-9	-2	-1	-2	4
Clc1ccccc1-c1nnc2sc(-c3ccncc3)nn12	11	-4	0	-1	-1	12
CCCn1nnnc1NC(=O)CSc1ccc(Cl)cc1	4	6	-1	0	-1	-4
Cc1ccccc1-c1nc(CN2CCC(C(=O)NCCCN3CCCC3)CC2)c(C)o1	-11	4	17*	0	-1	1
CCCc1cc(C(=O)N2CCN(C(c3ccccc3)c3ccccc3)CC2)no1	7	66	0	-1	0	5
O=C(Oc1ccccc1)c1ccc(-n2cnnn2)cc1	2	-24	0	-1	-3	-3
Cc1cccc(-n2ncc3c(N(C)C4CCCCC4)ncnc32)c1	15	53*	1	-1	-1	11
COc1ccccc1-c1nnc2sc(-c3cc4ccccc4o3)nn12	19	-8	0	0	-2	36*
O=C(CN1CCC(NC(=O)c2cccc(F)c2)CC1)NCc1ccccc1F	-7	·	-2	·	27*	5
CCC(=O)Oc1ccc2c(C)cc(=O)oc2c1C	6	-1	0	-2	65*	6
COC(=O)CSc1nnc([C@H](Cc2ccccc2)NC(=O)OC(C)(C)C)o1	2	-6	-1	0	0	3
c1ccc2c(CC3=NCCN3)cccc2c1	·	-2	9.2*	-1	4	-19
SMILES	5HT1a antag	S1P1 ag-PAM	HTR1E agonist	S1P3 agonist	5HT1a ag	5HT1E antag
CCNc1oc(COc2cccc(C)c2)nc1C#N	16	·	0	·	-4	-3
CN(C)S(=O)(=O)N1CCC(c2ccc(F)cc2)C(COc2ccc3c(c2)OCO3)C1 (configuration not stated)	47*	-12	-1	-2	-1	9
COC(=O)c1sc2ccccc2c1N	10	-26	0	0	-2	-3
CCn1nnc(-c2ccccc2NC(=O)c2cc(OC)c(OC)c(OC)c2)n1	3	-47	1	0	1	31*
CCNc1nc(C)c2cc(Br)c(=O)n(CC)c2n1	42	-35	-1	-2	-1	58*
COc1ccc(Oc2ccc(S(=O)(=O)N3CCCCC3)cc2S(=O)(=O)N2CCCCC2)cc1	-26	·	0	·	0	11
CC1(C)CC(=O)C2=C(C1)N(c1cccc(O)c1)C1=C(C2)C(=O)CC(C)(C)C1	20	8	1	-1	0	30*
Cc1nn(-c2ccc(F)cc2)c2nc(N)c(C#N)c(-c3cccs3)c12	29	24	-2	0	3	36*
COc1ccc(N2C(=O)CCC(C(=O)Nc3cccc(C)n3)C2c2ccc(OC)c(OC)c2)cc1 (configuration not stated)	0	·	-2	·	29*	12
Nc1cc(OC(=O)c2cccs2)nn1S(=O)(=O)c1ccccc1	8	-11	-1	0	-3	-1
COc1ccc(CCN(C(=O)c2ccc(F)cc2)C2=CC3CCC(C2)N3C)cc1OC (configuration not stated)	16	2	1	0	-2	6
C=CCc1ccccc1OCC(O)CN1CCN(c2ccccc2OC)CC1 (configuration not stated)	91*	·	1	·	2	-1
CCOC(=O)N1CCC(NC(=O)c2ccc3c(=O)n4c(nc3c2)CCCC4)CC1	-2	7	0	0	-4	-2
CC1CCc2nc(NC(=O)CSc3nc4ccccc4o3)sc2C1 (configuration not stated)	-3	76*	0	0	-3	-4
Cc1ccc(NC(=O)Cc2nc(CSc3nnc(-c4ccc5c(c4)OCO5)o3)cs2)cc1	-5	46	1	1	0	2
c1ccc(-c2cccc(-c3ccccn3)n2)nc1	59*	-5	-2	-2	-2	45*
c1ccc(-c2ccc(-c3nc(-c4ccncc4)no3)cc2)cc1	-24	85*	0	-1	0	-4
CCOc1ccc(-n2c(SCc3nc(-c4cccs4)no3)nnc2-c2ccncc2)cc1	50*	-12	0	-1	6	13
Cc1ccc2[nH]c3c(NCc4ccco4)ncnc3c2c1	21	65*	1	-2	0	14
Cc1ccc(S(=O)(=O)Nc2ccc(Br)cc2/C=N/n2cnnc2)cc1	4	38	0	-2	-1	8
COC(=O)c1cc2ccsc2n1CC(=O)Nc1ccc(N(C)C)cc1	8	13	-1	-1	-3	-2
Cn1c(=O)c2c(nc(Oc3ccc4c(c3)OCO4)n2Cc2ccc(Br)cc2)n(C)c1=O	·	5	0	-2	40*	-9
CC1(C)C=C(c2ccc(O)cc2)CC(C)(C)N1	5	-12	0	-1	-5	8
